Assays:
[1] = Muscarinic selectivity is reported as the ED50 ratio (ED50 Nicotinic / ED50 Muscarinic); type: functional
In short: (§1)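 Selectivity is computed from nicotinic (frog rectus abdominis) and muscarinic (guinea pig ileum) data as ED50(N)/ED50(M) and as EPMR(N)/EPMR(M). Each ED50 comes from regressing the angular transform of fractional effect on log agonist concentration, with carbachol as the reference.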

[2] = Equipotent molar ratio(EPMR) between the ED50 of compound and ED50 of carbachol calculated on guinea pig ileum; type: functional
In short: (§2)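 ED50 for test agonist and for carbachol (reference) were obtained by regressing the angular transform of fractional contractile effect against log agonist concentration. Potency is expressed as the equipotent molar ratio, ED50 test/ED50 carbachol. Values below 1 indicate greater potency than carbachol.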

[3] = Nicotinic activity on frog rectus abdominis; type: functional, Rectus abdominis muscle
[4] = Eudismic ratio was determined in frog rectus abdominis; type: functional, Rectus abdominis muscle
[5] = Eudismic ratio was determined in guinea pig ileum; type: functional
[6] = Equipotent molar ratio(EPMR) between the ED50 of compound and ED50 of carbachol calculated on frog rectus abdominis; type: functional, Rectus abdominis muscle; in short: as §2
[7] = Muscarinic selectivity is reported as the EPMR ratio (EPMR Nicotinic/ EPMR Muscarinic); type: functional; in short: as §1
Cavia porcellus = organism: Cavia porcellus; assay: Muscarinic activity on guinea pig ileum; type: functional

Row | Compound | Selectivity [1] | EPMR [2] | ED50 [3] | Eudismic ratio [4] | Eudismic ratio [5] | EPMR [6] | Selectivity [7] | ED50 (Cavia porcellus)
1 | C[C@H]1O[C@@H](C[N+](C)(C)C)CS1(=O)=O.[I-] | 2.1 | 170 | 0.033 nM | 12 | 1 | 6.5 | 0.04 | –
2 | C[C@@H]1O[C@H](C[N+](C)(C)C)CS1(=O)=O.[I-] | – | 168 | – | – | – | 76 | – | 0.000158 nM
3 | C[C@@H]1O[C@H](C[N+](C)(C)C)CS1(=O)=O | 24 | – | – | – | – | – | 0.5 | –
4 | C[C@H]1O[C@@H](C[N+](C)(C)C)C[S+]1[O-].[I-] (mixture of isomers) | – | 1.3 | 2300 nM | – | – | 45 | – | 12.2 nM
5 | C[C@H]1O[C@H](C[N+](C)(C)C)C[S+]1[O-].[I-] (mixture of isomers) | – | 209 | 2100 nM | – | – | 41 | – | 19.6 nM
6 | C[C@@H]1O[C@H](C[N+](C)(C)C)CS1(=O)=O.[I-] (racemic) | – | 281 | – | – | – | 15 | – | 0.000264 nM
7 | C[C@@H]1O[C@H](C[N+](C)(C)C)CS1(=O)=O (racemic) | 3 | – | – | – | – | – | 0.05 | –
8 | C[C@@H]1O[C@H](C[N+](C)(C)C)C[C@H]1O (racemic) [MUSCARINE] | – | 0.8 | > 500 | – | – | >95 | – | 79.4 nM
9 | C[N+](C)(C)CCOC(N)=O.[Cl-] [CARBACHOL] | – | 1 | 5100 nM | – | – | 1 | – | 94 nM

Source: ChEMBL document CHEMBL1123629, “Resolution, absolute configuration, and cholinergic enantioselectivity of (-)- and (+)-c-2-methyl-r-5-[(dimethylamino)methyl]-1,3-oxathiolane t-3-oxide methiodide and related sulfones” (1987)
